This is a sample that favours compounds with a hit; in the whole collection about 3% have one here.
NPY Y1 blocker: NPY-Y1 receptor antagonists, primary screen, cell-based | Neuropeptide Y receptor type 1 (Homo sapiens), P25929 | HEK293-CNG Y1 cells, membrane potential fluorescence; NPY at EC95, then isoproterenol | inhibition, % at 3.6 µM | 200,000 compounds, 1% hits | AID 1040, 2008;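 active means inhibition above the campaign mean inhibition of all tested compounds plus 3 SD, cut at about 20% in these data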
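Material: Y1- and CNG-channel-expressing HEK293 cells / Probe or stimulus: NPY 25 nM then isoproterenol 1 µM plus Ro 20-1724 25 µM / Doses: 3.6 µM single dose, DMSO 0.4% / Schedule: compound incubation 1 h at room temperature, readout 45 min post-stimulation / Signal: membrane potential fluorescence / Benchmarks: isoproterenol-only wells as full block versus NPY-plus-isoproterenol wells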
Wee1 degr inh: Wee1 degradation inhibitors, primary screen, cell-based, HeLa, Wee1K328M-luciferase, luminescence; Wee1-like protein kinase (Homo sapiens), P30291; HeLa Luc-Wee1K328M stability; 100% = proteasome inhibitor MG132 effect; reporter increase, % at 5 µM; 220,000 compounds, 1.2% hits; AID 1321, 2008;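 active means activation above the mean of all tested compounds plus 3 SD, set per screening run, cut at about 8.8% in these data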;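 further: cells exposed to compound for 20 h before luminescence read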
Target sequence (P30291 whole entry K328M): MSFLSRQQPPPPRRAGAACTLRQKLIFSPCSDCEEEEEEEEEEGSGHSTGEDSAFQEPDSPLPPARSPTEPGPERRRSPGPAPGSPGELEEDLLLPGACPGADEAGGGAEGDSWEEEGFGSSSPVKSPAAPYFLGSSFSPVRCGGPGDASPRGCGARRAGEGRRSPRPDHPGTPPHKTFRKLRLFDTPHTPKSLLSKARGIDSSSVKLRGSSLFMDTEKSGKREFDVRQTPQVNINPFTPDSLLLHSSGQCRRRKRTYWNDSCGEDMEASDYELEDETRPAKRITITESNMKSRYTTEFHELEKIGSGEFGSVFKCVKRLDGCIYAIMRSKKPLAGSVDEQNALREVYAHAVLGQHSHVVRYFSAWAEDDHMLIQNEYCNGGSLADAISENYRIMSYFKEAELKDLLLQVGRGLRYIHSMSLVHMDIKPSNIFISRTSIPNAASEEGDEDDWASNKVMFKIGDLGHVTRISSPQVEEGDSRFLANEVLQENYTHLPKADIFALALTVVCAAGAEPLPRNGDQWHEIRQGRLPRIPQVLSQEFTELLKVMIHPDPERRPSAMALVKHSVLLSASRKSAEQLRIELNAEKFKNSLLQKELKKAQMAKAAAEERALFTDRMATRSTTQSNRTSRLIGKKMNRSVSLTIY
NPY1 pot ag: NPY-Y1 receptor potentiators or agonists, primary screen, cell-based; NPY-Y1 expressing cells, potentiator/agonist activation; activation, % at 3.6 µM; 220,000 compounds, 0.37% hits; AID 1304, 2008; in the data active means activation above about 33%, passing the limit was not always enough;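 further: cells stimulated with NPY at EC10 then isoproterenol at EC100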
Hsp70 activator: Hsp70 transcriptional activators, primary screen, cell-based, HeLa, Hsp70 promoter luciferase, luminescence, 10 µM | HeLa Hsp70 promoter luciferase reporter; scaled: vehicle 0, proteasome-inhibitor control 100% | activation, % at 10 µM | 200,000 compounds, 0.04% hits;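 active means activation above the mean across all tested compounds plus 3 SD, cutoff set per campaign, cut at about 5.5% in these data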
NPY Y2 blocker: NPY-Y2 receptor antagonists, primary screen, cell-based. 140,000 compounds, 0.99% hits. inhibition, % at 2.7 µM. AID 793, 2007. Neuropeptide Y receptor type 2 (Homo sapiens), P49146. NPY-Y2 expressing cells, antagonist mode; in the data active means inhibition above about 17%
NPY2 pot ag: NPY-Y2 potentiators or agonists, primary screen, cell-based. 220,000 compounds, 0.45% hits. cells expressing NPY-Y2, potentiator/agonist read-out. activation, % at 3.6 µM. Neuropeptide Y receptor type 2 (Homo sapiens), P49146. AID 1359, 2008; in the data active means activation above about 27%;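 further: cells stimulated with NPY near EC25 plus isoproterenol at EC100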
NPY-Y2 confirm: NPY-Y2 potentiators or agonists, confirmation, cell-based | shares compounds with NPY2 pot ag | cell-based NPY-Y2 potentiator/agonist assay | activation, % at 3.6 µM | 450 compounds, 20% hits | AID 1539, 2009; in the data active means activation above about 33%
NPY-Y1 counter: NPY-Y1 potentiators or agonists, counter-screen for NPY-Y2 potentiator project, cell-based, fluorescence | shares compounds with NPY2 pot ag | Y1 HEK293-CNG cells, membrane potential fluorescence | activation, % at 3.6 µM | 450 compounds, 20% hits | AID 1651, 2009; in the data active means activation above about 45%;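 further: cells stimulated with submaximal NPY then isoproterenol with phosphodiesterase inhibitor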
NPY-Y1 agonist 2: NPY-Y1 direct agonists, selectivity assay for NPY-Y2 potentiator project, cell-based, fluorescence | shares compounds with NPY2 pot ag | activation, % at 3.6 µM | HEK293 Y1-CNGC, membrane potential fluorescence, agonism | 450 compounds, 37% hits;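 active means activation above the mean of DMSO-only control wells plus 3 SD, cut at about 18% in these data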;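 further: cells stimulated with 1 µM isoproterenol plus the PDE inhibitor Ro 20-1724; Y1 agonists lower the membrane potential dye signal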
CNGC inh: CNGC cAMP sensor activity inhibitors, counter-screen for NPY-Y2 potentiator project, cell-based, HEK293-CNG parental, membrane potential fluorescence; inhibition, % at 3.6 µM; shares compounds with NPY2 pot ag; 450 compounds, 32% hits; isoproterenol cAMP;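 active means inhibition above the control-well mean plus 3 SD of those wells, cut at about 22% in these data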
Y2 agonist ctr: NPY-Y2 direct agonists, counter-screen for NPY-Y2 potentiator project, cell-based, fluorescence; shares compounds with NPY2 pot ag; 450 compounds, 56% hits; HEK293 Y2/CNGC cells, membrane potential fluorescence, agonist mode; activation, % at 3.6 µM;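 active means activation above the mean of solvent-only control wells plus 3 SD, cut at about 10% in these data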;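 further: cells stimulated by isoproterenol with no NPY added so direct agonism is tested; agonism lowers probe fluorescence through less cAMP and CNG channel opening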
Large screens that a line does not name were inactive (follow-up assays come after a bar, where shown).

O=[N+]([O-])c1cc([N+](=O)[O-])c2c(=Nc3ccccc3)n(-c3ccccc3)n(O)c2c1	NPY2 pot ag 45.8 (no result: NPY Y2 blocker) | NPY-Y2 confirm 46.7 | NPY-Y1 counter 52.3 | NPY-Y1 agonist 2 46.7 | CNGC inh 33.6 | Y2 agonist ctr 64.9
COc1ccc(CCNC(=O)COC(=O)C2CC2)cc1	none (no result: NPY Y2 blocker)
COc1ccc(NS(=O)(=O)c2cnc[nH]2)cc1	NPY2 pot ag 30.4 (no result: NPY Y2 blocker) | NPY-Y2 confirm inactive | NPY-Y1 counter inactive | NPY-Y1 agonist 2 inactive | CNGC inh inactive | Y2 agonist ctr inactive
COc1ccc(CNC(=O)c2cc(C)nn2-c2ccccc2)cc1	none (no result: NPY Y1 blocker, Hsp70 activator, NPY Y2 blocker)
Cc1nn(Cc2ccccc2Cl)c(C)c1C(=O)N1CCN(c2ccccc2)CC1	NPY2 pot ag 116.3 | NPY-Y2 confirm inactive | NPY-Y1 counter inactive | NPY-Y1 agonist 2 inactive | CNGC inh inactive | Y2 agonist ctr inactive
Cn1cnc2c(N/N=C/c3cccs3)ncnc21	NPY2 pot ag 63.8 (no result: NPY Y1 blocker, Hsp70 activator, NPY Y2 blocker) | NPY-Y2 confirm inactive | NPY-Y1 counter inactive | NPY-Y1 agonist 2 inactive | CNGC inh inactive | Y2 agonist ctr inactive
OC1(c2ccc(OC(F)F)cc2)CSC(=Nc2cccnc2)N1Cc1ccco1 (stereo not given)	NPY2 pot ag 35.4 (no result: NPY Y2 blocker) | NPY-Y2 confirm inactive | NPY-Y1 counter inactive | NPY-Y1 agonist 2 inactive | CNGC inh inactive | Y2 agonist ctr 12.6
CCc1cc[n+](/C(C(=S)Nc2cccc(C)c2)=C(/[O-])c2ccc(C)c([N+](=O)[O-])c2)cc1	NPY2 pot ag 41.7 | NPY-Y2 confirm inactive | NPY-Y1 counter inactive | NPY-Y1 agonist 2 inactive | CNGC inh inactive | Y2 agonist ctr 14.7
COC(=O)c1[nH]c2ccc(Br)cc2c1NC(=O)CN1CCN(C2CCCCC2)CC1	NPY2 pot ag 33.3 | NPY-Y2 confirm 42.7 | NPY-Y1 counter 57.3 | NPY-Y1 agonist 2 28.2 | CNGC inh 49.4 | Y2 agonist ctr 33.1
COc1cc(C(=S)N2CCN(c3ccccc3Cl)CC2)cc(O)c1O	NPY2 pot ag 30.7 (no result: NPY Y2 blocker) | NPY-Y2 confirm inactive | NPY-Y1 counter inactive | NPY-Y1 agonist 2 inactive | CNGC inh inactive | Y2 agonist ctr 23.0
O=c1[nH]cc(O)c(=O)[nH]1	none (no result: NPY Y1 blocker, Hsp70 activator, NPY Y2 blocker)
COc1ccc(-n2nc(C(=O)NCC(=O)NCC3CCCO3)c3ccccc3c2=O)cc1Cl (stereo not given)	none
COCCn1c(C(=O)N2CCCC2)cc2c1C[C@H]1CN(C(=O)c3ccccc3)[C@@](Cc3ccc(F)cc3)(C(=O)OC)[C@@H]21	none
Cc1nn(-c2ccccc2)c2sc(C(=O)NC3CC3)cc12	NPY2 pot ag 45.0 | NPY-Y2 confirm inactive | NPY-Y1 counter inactive | NPY-Y1 agonist 2 inactive | CNGC inh inactive | Y2 agonist ctr inactive
CCc1ccc(C(=O)Nc2ccc(C)c(NS(C)(=O)=O)c2)cc1	none (no result: NPY Y1 blocker, Hsp70 activator, NPY Y2 blocker)
COc1cc(/C=C/C(=O)OCC(=O)NC(=O)NC23CC4CC(CC(C4)C2)C3)ccc1OCC#N	none
CCN(CC)c1ccc(NC(=O)CSc2nc3ccccc3c(=O)n2-c2cc(S(=O)(=O)N(C)C)ccc2C)cc1	none
CCc1ccc(NC(=S)N(Cc2cccc(Br)c2)CC2CCC(C(=O)O)CC2)cc1 (stereo not given)	none (no result: NPY Y2 blocker)
Cc1ccc(N2C(SCC(=O)O)=NC(=Nc3cccc(C)c3)C23CCCC3)cc1	NPY2 pot ag 70.3 (no result: NPY Y2 blocker) | NPY-Y2 confirm inactive | NPY-Y1 counter inactive | NPY-Y1 agonist 2 inactive | CNGC inh inactive | Y2 agonist ctr inactive
COc1ccc(N(CC(O)CN2C(=O)NC(C)(C)C2=O)S(=O)(=O)c2ccc(C)cc2)cc1 (stereo not given)	none
COc1ccc(-n2nnnc2SCC(=O)NCCc2ccccc2)cc1OC	NPY2 pot ag 56.4 (no result: NPY Y2 blocker) | NPY-Y2 confirm inactive | NPY-Y1 counter inactive | NPY-Y1 agonist 2 inactive | CNGC inh inactive | Y2 agonist ctr 16.6
CC(=O)Nc1cccc(CNCc2cccc(NC(C)=O)c2)c1	none (no result: NPY Y2 blocker)
CN(C)CCNc1oc(-c2cccc(Cl)c2)nc1C#N	none
O=C(NCCCn1ccnc1)Nc1ccc(Cl)cc1	NPY2 pot ag 103.4 | NPY-Y2 confirm inactive | NPY-Y1 counter inactive | NPY-Y1 agonist 2 inactive | CNGC inh inactive | Y2 agonist ctr 10.6
CC(Sc1cnccn1)C(=O)O (stereo not given)	none (no result: NPY Y2 blocker)
N#CCCn1cc(CNCc2ccccc2)c(-c2cccc([N+](=O)[O-])c2)n1	none (no result: NPY Y2 blocker)
c1ccc2c(c1)CCN(C1=Nc3cccc4cccc1c34)C2	NPY2 pot ag 33.0 (no result: NPY Y2 blocker) | NPY-Y2 confirm 64.4 | NPY-Y1 counter 87.5 | NPY-Y1 agonist 2 61.9 | CNGC inh 62.1 | Y2 agonist ctr 60.7
CCC(C)(C)NC(=O)C(c1cccn1C)N(Cc1ccccc1)C(=O)Cn1nnc2ccccc21 (stereo not given)	NPY2 pot ag 60.8 | NPY-Y2 confirm inactive | NPY-Y1 counter inactive | NPY-Y1 agonist 2 inactive | CNGC inh inactive | Y2 agonist ctr inactive
Cc1ccc(C(=O)Nc2nc3ccccc3n2CCN2CCCC2)cc1	NPY2 pot ag 43.9 | NPY-Y2 confirm 49.9 | NPY-Y1 counter 49.5 | NPY-Y1 agonist 2 19.2 | CNGC inh 38.6 | Y2 agonist ctr 47.5
CCOC(=O)C1=C(Cn2cnc3ccccc32)NC(=O)NC1c1cc(C)ccc1C (stereo not given)	NPY2 pot ag 32.9 | NPY-Y2 confirm inactive | NPY-Y1 counter inactive | NPY-Y1 agonist 2 20.1 | CNGC inh 22.6 | Y2 agonist ctr 22.8
CC(C)c1ccc(NS(=O)(=O)c2ccc3[nH]cc(C(=O)N4CCC(C(N)=O)CC4)c(=O)c3c2)cc1	NPY2 pot ag 38.7 | NPY-Y2 confirm inactive | NPY-Y1 counter inactive | NPY-Y1 agonist 2 18.1 | CNGC inh inactive | Y2 agonist ctr 11.7
CCOC(=O)N1CCN(CC(O)COCC2=CCC3CC2C3(C)C)CC1 (stereo not given)	NPY2 pot ag 43.4 | NPY-Y2 confirm inactive | NPY-Y1 counter inactive | NPY-Y1 agonist 2 inactive | CNGC inh inactive | Y2 agonist ctr inactive
C=CCN(CC=C)S(=O)(=O)c1ccc(NC(=S)NC(=O)Cc2ccc(OC)cc2)cc1	none
